# Data published in ChEMBL document CHEMBL4402582, “Garcinoic Acid Is a Natural and Selective Agonist of Pregnane X Receptor” (J Med Chem, 2020).
# The source made the active and inactive calls. No cut-off for these calls is given here.
# Key:
# [1] = target: T1, Nuclear receptor subfamily 1 group I member 2 (Homo sapiens, UniProt O75469); assay: Agonist activity at PXR in human HepaRG cells assessed as reversion of PXR binding at 10 uM incubated for 24 hrs by immunoblot analysis; format: cell-based
# T1 sequence (O75469 whole entry): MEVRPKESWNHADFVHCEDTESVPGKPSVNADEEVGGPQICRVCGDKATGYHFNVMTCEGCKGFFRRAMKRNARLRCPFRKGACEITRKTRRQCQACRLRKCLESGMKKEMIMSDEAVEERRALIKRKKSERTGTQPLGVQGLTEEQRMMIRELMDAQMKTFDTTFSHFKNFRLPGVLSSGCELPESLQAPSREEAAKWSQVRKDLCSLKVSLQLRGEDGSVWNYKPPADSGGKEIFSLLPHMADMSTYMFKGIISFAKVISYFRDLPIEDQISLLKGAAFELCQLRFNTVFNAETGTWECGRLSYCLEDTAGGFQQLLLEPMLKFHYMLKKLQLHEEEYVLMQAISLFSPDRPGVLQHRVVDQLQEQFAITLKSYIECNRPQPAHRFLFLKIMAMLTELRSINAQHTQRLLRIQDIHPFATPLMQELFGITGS
# [2] = Toxicity in C57BL/6 mouse assessed as mortality at 100 mg dosed as oral gavage as single bolus and measured after 24 hrs relative to control; format: organism-based; conditions: in vivo, read-out: Activity
# Procedure, shortened: (§1)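 Male C57BL/6 wild-type mice aged 6–7 weeks, 3 per group. Single bolus by oral gavage in an olive-oil vehicle, with vehicle-only controls and dose groups of 5, 10, 25, 50 and 100 mg. Animals were checked 24 h after dosing by gross appearance and behaviour, then killed, and liver and main organs were examined post-mortem.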
# Mus musculus [3] = assay: Induction of PXR protein expression in C57BL/6 mouse hepatic parenchyma assessed as induction of localization of PXR protein at hepatocytes around centro-lobular veins at 25 mg dosed as oral gavage as single bolus and measured after 24 hrs by IHC analysis relative to control; format: functional, organism-based
# Procedure, shortened: (§2)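 Male C57BL/6 mice, 6–7 weeks old, three per group. Single oral gavage bolus (5–25 mg) in olive oil; vehicle controls; killed at 24 h. Liver and gut formalin-fixed, paraffin-embedded; 4 μm sections stained with H&E. PXR IHC with polyclonal antibody at 1:200 on an automated stainer with polymer detection.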
# [4] = target: T1, Nuclear receptor subfamily 1 group I member 2; assay: Agonist activity at PXR in human HepaRG cells assessed as increase in CYP3A4 protein expression at 1 to 25 uM incubated for 24 hrs by immunoblot analysis; format: cell-based
# Mus musculus [5] = assay: Induction of PXR protein expression in C57BL/6 mouse intestine assessed as induction of localization of PXR protein at brush border of enterocytes at 10 mg dosed as oral gavage as single bolus and measured after 24 hrs by IHC analysis relative to control; format: functional, organism-based; procedure, shortened: as §2
# [6] = target: T1, Nuclear receptor subfamily 1 group I member 2; assay: Agonist activity at PXR in human HT29 cells assessed as increase in CYP3A4 protein expression at 1 to 25 uM incubated for 24 hrs by immunoblot analysis; format: cell-based
# [7] = target: T1, Nuclear receptor subfamily 1 group I member 2; assay: Agonist activity at His-tagged PXR-LBD/SRC-1p (unknown origin) expressed in Escherichia coli BL21(DE3) by coactivator recruitment based Alpha-screen assay; conditions: read-out: EC50
# [8] = target: T1, Nuclear receptor subfamily 1 group I member 2; assay: Agonist activity at PXR in human HepaRG cells assessed as increase in PXR protein expression at 1 to 25 uM incubated for 24 hrs by immunoblot analysis; format: cell-based
# Mus musculus [9] = assay: Induction of PXR protein expression in C57BL/6 mouse hepatic parenchyma assessed as induction of localization of PXR protein at hepatocytes around lobular midzonal area at 25 mg dosed as oral gavage as single bolus and measured after 24 hrs by IHC analysis relative to control; format: functional, organism-based; procedure, shortened: as §2
# Mus musculus [10] = assay: Induction of PXR-dependent CYP3A11 protein expression in C57BL/6 mouse intestine at 5 to 25 mg dosed as oral gavage as single bolus and measured after 24 hrs relative to control; format: functional, organism-based
# Procedure, shortened: (§3)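 Male C57BL/6 mice, 6–7 weeks old, three per group. Single oral gavage bolus of 5, 10 or 25 mg in olive oil vehicle; vehicle-only controls. Killed at 24 h. Tissue PXR mRNA measured; PXR, CYP3A11 and MDR1 protein measured by immunoblot.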
# [11] = target: T1, Nuclear receptor subfamily 1 group I member 2; assay: Agonist activity at PXR in human HT29 cells assessed as increase in PXR protein expression at 1 to 25 uM incubated for 24 hrs by immunoblot analysis; format: cell-based
# [12] = target: T2, PXR (Nuclear receptor subfamily 1 group I member 2) (Homo sapiens, UniProt O75469); assay: Agonist activity at His-tagged PXR-LBD/SRC-1p (unknown origin) expressed in Escherichia coli BL21(DE3) by coactivator recruitment based Alpha-screen assay relative to T0901317; conditions: read-out: Efficacy
# T2 sequence (O75469 whole entry): T1 sequence (O75469 whole entry)
# Mus musculus [13] = assay: Induction of PXR mRNA expression in C57BL/6 mouse intestine at 5 to 25 mg dosed as oral gavage as single bolus and measured after 24 hrs relative to control; format: functional, organism-based; procedure, shortened: as §3
# [14] = target: T3, Oxysterols receptor LXR-beta (Homo sapiens) (UniProt P55055); assay: Agonist activity at LXR-beta (unknown origin) at 10 uM by coactivator recruitment based Alpha-screen assay
# T3 sequence (whole entry): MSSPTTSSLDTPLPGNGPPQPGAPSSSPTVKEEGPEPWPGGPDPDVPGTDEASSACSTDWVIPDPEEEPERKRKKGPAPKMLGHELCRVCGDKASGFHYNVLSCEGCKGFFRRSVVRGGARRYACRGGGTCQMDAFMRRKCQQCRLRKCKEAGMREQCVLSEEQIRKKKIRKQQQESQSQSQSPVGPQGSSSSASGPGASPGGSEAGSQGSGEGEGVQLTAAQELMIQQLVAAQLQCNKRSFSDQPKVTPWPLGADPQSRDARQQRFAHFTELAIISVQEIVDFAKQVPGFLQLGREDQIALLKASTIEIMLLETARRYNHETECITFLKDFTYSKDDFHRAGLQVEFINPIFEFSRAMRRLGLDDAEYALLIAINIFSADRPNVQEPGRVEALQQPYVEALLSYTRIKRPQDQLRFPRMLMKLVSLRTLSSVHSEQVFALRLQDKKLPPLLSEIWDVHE
# Mus musculus [15] = assay: Induction of PXR-dependent CYP3A11 protein expression in C57BL/6 mouse liver at 5 to 25 mg dosed as oral gavage as single bolus and measured after 24 hrs relative to control; format: functional, organism-based; procedure, shortened: as §3
# [16] = target: T1, Nuclear receptor subfamily 1 group I member 2; assay: Agonist activity at PXR in human HepG2 cells assessed as increase in CYP3A4 protein expression at 1 to 25 uM incubated for 24 hrs by immunoblot analysis; format: cell-based; conditions: hepg2, 24 h
# Procedure, shortened: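 HepG2 cells, passages 2–10, treated 24 h with 1 and 25 μM. Lysates sonicated on ice; 20 μg protein run on 10–12% SDS-PAGE and immunoblotted with anti-PXR or anti-CYP3A4. Bands normalized to housekeeping protein and expressed relative to control (=1).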
# [17] = target: T1, Nuclear receptor subfamily 1 group I member 2; assay: Agonist activity at PXR in human HepaRG cells assessed as reversion of PXR antagonist sulforaphane-induced suppression of PXR expression at 10 uM incubated for 24 hrs by immunoblot analysis; format: cell-based
# [18] = Toxicity in C57BL/6 mouse assessed as mortality at 50 mg dosed as oral gavage as single bolus and measured after 24 hrs relative to control; format: organism-based; conditions: in vivo, read-out: Activity; procedure, shortened: as §1
# [19] = target: T1, Nuclear receptor subfamily 1 group I member 2; assay: Agonist activity at PXR in human HepG2 cells assessed as stimulation of CYP450-mediated alpha-tocopherol metabolites efflux at 25 uM; format: cell-based; conditions: hepg2, 25 µM
structure (smiles),measurement,setting,value
C/C(=C\CC/C(C)=C/CC[C@]1(C)CCc2cc(O)cc(C)c2O1)CC/C=C(\C)C(=O)O,Activity,[1],Active
same,mortality at 24 h,[2],100%
same,Activity,Mus musculus [3],Active
same,Activity,[4],Active
same,Activity,Mus musculus [5],Active
same,Activity,[6],Active
same,EC50,[7],1.3 µM
same,Activity,[8],Active
same,Activity,Mus musculus [9],Active
same,Activity,Mus musculus [10],Active
same,Activity,[11],Active
same,Emax,[12],103%
same,Activity,Mus musculus [13],Dose-dependent effect
same,Activity,[14],inactive
same,Activity,Mus musculus [15],Active
same,Activity,[16],Dose-dependent effect
same,Activity,[17],Active
same,mortality at 24 h,[18],33%
same,Activity,[19],Active
